ChEMBL document CHEMBL1150351, “Design, synthesis, and biological evaluation of new-generation taxoids” (J Med Chem, 2008)
Activity calls are given as the source filed them. The rule behind the calls is not given here.

Tests used:
[1] = Cytotoxicity against multidrug resistant Pgp expressing human NCI/ADR cells after 72 hrs by sulforhodamine B test; format: functional, cell-based; details: NCI/ADR-RES
A2780 = assay: Cytotoxicity against human A2780 cells after 72 hrs; format: functional, cell-based; details: A2780, 72 h
[2] = Cytotoxicity against paclitaxel resistant human 1A9PTX10 cells expressing class 1 beta-tubulin mutant after 72 hrs; format: functional, cell-based; details: 1A9/ptx-10, 72 h
[3] = Cytotoxicity against paclitaxel resistant human 1A9PTX22 cells expressing class 1 beta-tubulin mutant after 72 hrs; format: functional, cell-based; details: 1A9/ptx-22, 72 h
MIA PaCa-2 = assay: Cytotoxicity against multidrug resistant human MIAPaCa2 cells after 72 hrs by MTT assay; format: functional, cell-based; details: MIA PaCa-2, 72 h
How it was run: (§1)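 Pancreatic lines were cultured per ATCC, seeded at 2.5 × 10^4 cells/well and allowed to adhere overnight. The medium was replaced with drug diluted from a 10 mM DMSO stock, or vehicle, for 72 h, in triplicate, with at least three independent trials. MTT at 0.5 mg/mL was added for 3 h, formazan was dissolved in acidified isopropanol, and A570 was read. IC50 came from sigmoid-Emax nonlinear regression.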

CFPAC-1 [4] = assay: Cytotoxicity against multidrug resistant human CFPAC1 cells after 72 hrs by MTT assay; format: functional, cell-based; details: CFPAC-1, 72 h; how it was run: as §1
BXPC-3 = assay: Cytotoxicity against multidrug resistant human BxPC3 cells after 72 hrs by MTT assay; format: functional, cell-based; details: BXPC-3, 72 h; how it was run: as §1
PANC-1 = assay: Cytotoxicity against multidrug resistant human PANC1 cells after 72 hrs by MTT assay; format: functional, cell-based; details: PANC-1, 72 h; how it was run: as §1
[5] = Cytotoxicity against human primary pancreatic ductal cells after 72 hrs by MTT assay; format: cell-based
CFPAC-1 [6] = assay: Antitumor activity against mdr1 expressing multidrug resistant human CFPAC1 cells xenografted Swiss mouse assessed as reduction in tumor volume at 20 mg/kg, iv administered for 3 days after 8 weeks; format: functional, organism-based; set-up: dose 20 mg/kg
How it was run: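 CFPAC-1 (mdr1-high) pancreatic cells, 1 × 10^6 in 200 µL PBS, were injected into both flanks. Treatment began on day 19 at about 100 mm3. Dosing was iv by tail vein on days 19, 22 and 25 at 20 mg/kg each (60 mg/kg total). Stock was 30 mg/mL in Tween-80/ethanol 1:1, diluted in PBS to 0.2 mL. Caliper volume was V=0.4·l·w².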

Bos taurus [7] = species on record: Bos taurus; assay: Induction of calf brain tubulin polymerization at 10 uM after 12 mins in presence of GTP by spectrophotometric assay
How it was run: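 Calf brain microtubule protein, 1 mg/mL in MES buffer with 3 M glycerol, was assembled at 37 °C with 1 mM GTP and 10 µM drug. Turbidity was followed at 350 nm. Tubulin stored in liquid nitrogen was centrifuged just before use and adjusted to 1 mg/mL. CaCl2 (6 mM) was added at 50 min to follow depolymerization.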

DLD-1 [8] = assay: Antitumor activity against Pgp expressing multidrug resistant human DLD1 cells xenografted SCID mouse assessed as tumor growth delay at 20 mg/kg, iv administered for 3 days; format: functional
How it was run: (§2)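 Female SCID mice (6-8 weeks), 5 per treated group, 10 untreated controls, bearing DLD-1 (Pgp+) human colon xenografts. Dosing was iv by tail vein from day 5 after implant, ×3. Stock was 30 mg/mL in Tween-80/ethanol 1:1, diluted in 0.9% saline. Caliper volume V=0.4·l·w² every 3-4 days. Growth delay was time to 600 mm3, interpolated from log(volume) vs time. Cox-Mantel test was used versus control. Cure meant no palpable tumor on day 167.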

DLD-1 [9] = assay: Antitumor activity against Pgp expressing multidrug resistant human DLD1 cells xenografted SCID mouse assessed as tumor growth delay at 10 mg/kg, iv administered for 3 days; format: functional; how it was run: as §2
DLD-1 [10] = assay: Antitumor activity against Pgp expressing multidrug resistant human DLD1 cells xenografted SCID mouse assessed as tumor growth delay at 40 mg/kg, iv administered for 3 days; format: functional; how it was run: as §2
DLD-1 [11] = assay: Antitumor activity against Pgp expressing multidrug resistant human DLD1 cells xenografted SCID mouse assessed as tumor growth at 20 mg/kg, iv administered for 3 days after 167 days; format: functional, organism-based; set-up: dose 20 mg/kg; how it was run: as §2
DLD-1 [12] = assay: Antitumor activity against Pgp expressing multidrug resistant human DLD1 cells xenografted SCID mouse assessed as tumor growth at 10 mg/kg, iv administered for 3 days after 167 days; format: functional, organism-based; set-up: dose 10 mg/kg; how it was run: as §2
Bos taurus [13] = species on record: Bos taurus; assay: Induction of calf brain tubulin polymerization at 10 uM in absence of GTP by spectrophotometric assay
[14] = Cytotoxicity against multidrug resistant Pgp expressing human LCC6 cells after 72 hrs by sulforhodamine B test; format: functional, cell-based; details: LCC-6, 72 h
Mus musculus = assay: Toxicity in Pgp expressing multidrug resistant human DLD1 cells xenografted SCID mouse at 20 mg/kg, iv administered for 3 days; format: organism-based, DLD-1; set-up: dose 20 mg/kg, route intravenous; details: in vivo, 72 h
How it was run: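 Female SCID mice with DLD-1 (Pgp+) colon xenografts, 5 per group. Dosing was iv by tail vein, 20 mg/kg ×3 from day 5 post-implant, in Tween-80/ethanol diluted with saline. Toxicity was counted as animals that died or lost more than 20% body weight.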

[15] = Cytotoxicity against Pgp deficient human LCC6 cells after 72 hrs by sulforhodamine B test; format: functional, cell-based; details: C6, 72 h
C6 = assay: Resistance index, Ratio of IC50 for multidrug resistant Pgp expressing human LCC6 cells to IC50 for Pgp deficient human LCC6 cells; format: functional; set-up: reference not given here
MCF7 [16] = assay: Cytotoxicity against Pgp deficient human MCF7 cells after 72 hrs by sulforhodamine B test; format: functional, cell-based; details: MCF7, 72 h
MCF7 [17] = assay: Resistance index, Ratio of IC50 for multidrug resistant Pgp expressing human NCI/ADR cells to IC50 for Pgp deficient human MCF7 cells; format: functional; set-up: reference not given here
Bos taurus [18] = species on record: Bos taurus; assay: Induction of calf brain tubulin polymerization at 10 uM in after 5 mins in absence of GTP by spectrophotometric assay
Bos taurus [19] = species on record: Bos taurus; assay: Induction of calf brain tubulin polymerization at 10 uM by spectrophotometric assay
How it was run: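 Calf brain microtubule protein diluted to 1 mg/mL in MES buffer with 3 M glycerol; taxoid at 10 µM. Assembly followed at 37 °C as turbidity change at 350 nm. 6 mM CaCl2 added after 50 min to follow depolymerization. Tubulin is 85% of the protein. Runs used either centrifuged tubulin or tubulin used as stored, with 1 mM GTP in some runs.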

Structure (SMILES)	IC50 [1]	IC50 [14]	IC50 [15]	Ratio IC50 (C6)	IC50 (MCF7 [16])	Ratio IC50 (MCF7 [17])	further results
CC(=O)O[C@@]12CO[C@@H]1C[C@H](O)[C@@]1(C)C(=O)[C@H](OC(=O)C3CC3)C3=C(C)[C@@H](OC(=O)[C@H](O)[C@H](C=C(C)C)NC(=O)OC(C)(C)C)C[C@@](O)([C@@H](OC(=O)c4ccccc4)[C@H]21)C3(C)C	3.9 nM	–	–	–	–	–	IC50 (A2780): 0.44 nM; IC50 [2]: 9 nM; IC50 [3]: 3.94 nM; IC50 (MIA PaCa-2): 0.92 nM; IC50 (CFPAC-1 [4]): 0.83 nM; IC50 (BXPC-3): 1.04 nM; IC50 (PANC-1): 3.68 nM; Activity [5]: Non-toxic; Activity (CFPAC-1 [6]): Active; Activity (Bos taurus [7]): 90%; Activity (DLD-1 [8]): >150 days; Activity (DLD-1 [9]): 37 days; Activity (DLD-1 [10]): >150 days; Activity (DLD-1 [11]): Active; Activity (DLD-1 [12]): inactive; Activity (Bos taurus [13]): Active
CC(=O)O[C@H]1C(=O)[C@@]2(C)[C@H]([C@H](OC(=O)c3ccccc3)[C@]3(O)C[C@H](OC(=O)[C@H](O)[C@@H](NC(=O)c4ccccc4)c4ccccc4)C(C)=C1C3(C)C)[C@]1(OC(C)=O)CO[C@@H]1C[C@@H]2O [PACLITAXEL]	300 nM	346 nM	–	–	–	–	IC50 (A2780): 1.38 nM; IC50 [2]: 533 nM; IC50 [3]: 161 nM; Activity (DLD-1 [8]): 8 days; Activity (Mus musculus): Non-toxic; Activity (DLD-1 [11]): inactive
CCC(=O)O[C@H]1C(=O)[C@@]2(C)[C@H]([C@H](OC(=O)c3ccccc3)[C@]3(O)C[C@H](OC(=O)[C@H](O)[C@H](C=C(C)C)NC(=O)C4CCC4)C(C)=C1C3(C)C)[C@]1(OC(C)=O)CO[C@@H]1C[C@@H]2O	41 nM	34 nM	1.3 nM	26	1.2 nM	34	–
CCC(=O)O[C@H]1C(=O)[C@@]2(C)[C@H]([C@H](OC(=O)c3ccccc3)[C@]3(O)C[C@H](OC(=O)[C@H](O)[C@H](C=C(C)C)NC(=O)C4=CCCCC4)C(C)=C1C3(C)C)[C@]1(OC(C)=O)CO[C@@H]1C[C@@H]2O	3.8 nM	11 nM	1.2 nM	9.2	0.3 nM	13	–
CCC(=O)O[C@H]1C(=O)[C@@]2(C)[C@H]([C@H](OC(=O)c3cccc(OC)c3)[C@]3(O)C[C@H](OC(=O)[C@H](O)[C@H](C=C(C)C)NC(=O)OC(C)(C)C)C(C)=C1C3(C)C)[C@]1(OC(C)=O)CO[C@@H]1C[C@@H]2O	0.33 nM	–	1 nM	–	0.36 nM	–	IC50 (A2780): 0.76 nM; IC50 [2]: 3.65 nM; IC50 [3]: 3.88 nM; IC50 (MIA PaCa-2): 0.68 nM; IC50 (CFPAC-1 [4]): 0.89 nM; IC50 (BXPC-3): 3.03 nM; IC50 (PANC-1): 22.6 nM; Activity (Bos taurus [13]): Active; Activity (Bos taurus [18]): > 90%
CCC(=O)O[C@H]1C(=O)[C@@]2(C)[C@H]([C@H](OC(=O)c3ccccc3)[C@]3(O)C[C@H](OC(=O)[C@H](O)[C@H](C=C(C)C)NC(=O)C4=CCCC4)C(C)=C1C3(C)C)[C@]1(OC(C)=O)CO[C@@H]1C[C@@H]2O	6 nM	14 nM	1.2 nM	12	0.4 nM	15	–
COC(=O)O[C@H]1C(=O)[C@@]2(C)[C@H]([C@H](OC(=O)c3cccc(OC)c3)[C@]3(O)C[C@H](OC(=O)[C@H](O)[C@H](C=C(C)C)NC(=O)OC(C)(C)C)C(C)=C1C3(C)C)[C@]1(OC(C)=O)CO[C@@H]1C[C@@H]2O	1.4 nM	1.6 nM	0.6 nM	2.7	0.4 nM	3.5	Activity (Bos taurus [19]): Active; Activity (Bos taurus [13]): Active
CCC(=O)O[C@H]1C(=O)[C@@]2(C)[C@H]([C@H](OC(=O)c3cccc(OC)c3)[C@]3(O)C[C@H](OC(=O)[C@H](O)[C@H](CC(C)C)NC(=O)OC4CCCC4)C(C)=C1C3(C)C)[C@]1(OC(C)=O)CO[C@@H]1C[C@@H]2O	1.18 nM	2.6 nM	0.76 nM	3.4	0.17 nM	6.9	–
CCC(=O)O[C@H]1C(=O)[C@@]2(C)[C@H]([C@H](OC(=O)c3ccccc3)[C@]3(O)C[C@H](OC(=O)[C@H](O)[C@H](C=C(C)C)NC(=O)C4CCCC4)C(C)=C1C3(C)C)[C@]1(OC(C)=O)CO[C@@H]1C[C@@H]2O	22 nM	19 nM	1.1 nM	17	1.1 nM	20	–
CCC(=O)O[C@H]1C(=O)[C@@]2(C)[C@H]([C@H](OC(=O)c3ccccc3)[C@]3(O)C[C@H](OC(=O)[C@H](O)[C@H](CC(C)C)NC(=O)C4CCCCC4)C(C)=C1C3(C)C)[C@]1(OC(C)=O)CO[C@@H]1C[C@@H]2O	19 nM	32 nM	5.8 nM	5.5	1.5 nM	13	–
CCC(=O)O[C@H]1C(=O)[C@@]2(C)[C@H]([C@H](OC(=O)c3cccc(OC)c3)[C@]3(O)C[C@H](OC(=O)[C@H](O)[C@H](C=C(C)C)NC(=O)C4CCCC4)C(C)=C1C3(C)C)[C@]1(OC(C)=O)CO[C@@H]1C[C@@H]2O	9.5 nM	11 nM	1.1 nM	10	0.3 nM	32	–
